Results from ChEMBL document CHEMBL1138555, “N-acylated and N,N'-diacylated imidazolidine-2-thione derivatives and N,N'-diacylated tetrahydropyrimidine-2(1H)-thione analogues: synthesis and antiproliferative activity” (Eur J Med Chem, 2009).

System: K562
Experiment: Growth inhibition of human K562 cells after 48 hrs by sulforhodamine B assay
Format: functional
Details: K562, 48 h
Procedure, shortened: (§1)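 NCI screen panel. Five 10-fold concentrations from 10^-4 to 10^-8 M. Exposure for the last 48 h of a 72 h incubation. Growth estimated by sulforhodamine B protein assay. GI50 is the concentration giving 50% growth inhibition. Where that level was not reached or was exceeded, the value is given as above or below the highest or lowest concentration tested.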

Structure (SMILES) | GI50 [nM]
O=CN1CCN(C(=O)c2ccco2)C1=S | 2600

System: A498
Experiment: Growth inhibition of human A498 cells after 48 hrs by sulforhodamine B assay
Format: functional
Details: A498, 48 h
Procedure, shortened: as §1

Structure (SMILES) | GI50 [µM]
O=CN1CCN(C(=O)c2ccco2)C1=S | 16.5

System: PC-3
Experiment: Growth inhibition of human PC3 cells after 48 hrs by sulforhodamine B assay
Format: functional
Details: PC-3, 48 h
Procedure, shortened: as §1

Structure (SMILES) | GI50 [µM]
O=CN1CCN(C(=O)c2ccco2)C1=S | 5

System: SF-268
Experiment: Growth inhibition of human SF268 cells after 48 hrs by sulforhodamine B assay
Format: functional
Details: SF-268, 48 h
Procedure, shortened: as §1

Structure (SMILES) | GI50 [µM]
O=CN1CCN(C(=O)c2ccco2)C1=S | 3.9

System: U-251
Experiment: Growth inhibition of human U251 cells after 48 hrs by sulforhodamine B assay
Format: functional
Details: U-251, 48 h
Procedure, shortened: (§2)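 NCI in vitro panel screen. Compounds tested at five 10-fold dilutions, 10^-4 to 10^-8 M. Cells in 96-well plates were exposed for the last 48 h of a 72 h incubation. Viability/growth was read by sulforhodamine B protein assay. GI50 is the concentration giving 50% growth inhibition. Values beyond the tested range are reported as greater or less than the maximum or minimum concentration.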

Structure (SMILES) | GI50 [µM]
O=CN1CCN(C(=O)c2ccco2)C1=S | 14.1

System: HCT-15
Experiment: Growth inhibition of human HCT15 cells after 48 hrs by sulforhodamine B assay
Format: functional
Details: HCT-15, 48 h
Procedure, shortened: as §1

Structure (SMILES) | GI50 [µM]
O=CN1CCN(C(=O)c2ccco2)C1=S | 5.6

System: HCC 2998
Experiment: Growth inhibition of human HCC2998 cells after 48 hrs by sulforhodamine B assay
Format: functional
Details: HCC 2998, 48 h
Procedure, shortened: as §1

Structure (SMILES) | GI50 [µM]
O=CN1CCN(C(=O)c2ccco2)C1=S | 13.4

System: HL-60(TB)
Experiment: Growth inhibition of human HL-60(TB) cells after 48 hrs by sulforhodamine B assay
Format: functional
Details: HL-60, 48 h
Procedure, shortened: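 NCI 60-cell-line screen protocol: cells exposed to compound at five 10-fold dilutions from 10^-4 to 10^-8 M for the last 48 h of a 72 h incubation. Sulforhodamine B protein assay estimated viability/growth. GI50 (50% growth inhibition) derived; where not reached or exceeded, reported as greater or less than the highest or lowest concentration tested.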

Structure (SMILES) | GI50 [nM]
O=CN1CCN(C(=O)c2ccco2)C1=S | 2800

System: ACHN
Experiment: Growth inhibition of human ACHN cells after 48 hrs by sulforhodamine B assay
Format: functional
Details: not given
Procedure, shortened: as §1

Structure (SMILES) | GI50 [µM]
O=CN1CCN(C(=O)c2ccco2)C1=S | 6.5

System: MOLT-4
Experiment: Growth inhibition of human MOLT4 cells after 48 hrs by sulforhodamine B assay
Format: functional
Details: MOLT-4, 48 h
Procedure, shortened: as §1

Structure (SMILES) | GI50 [µM]
O=CN1CCN(C(=O)c2ccco2)C1=S | 4.6

System: SK-MEL-2
Experiment: Growth inhibition of human SK-MEL-2 cells after 48 hrs by sulforhodamine B assay
Format: functional
Details: SK-MEL-2, 48 h
Procedure, shortened: as §1

Structure (SMILES) | GI50 [µM]
O=CN1CCN(C(=O)c2ccco2)C1=S | 16.5

System: SN12C
Experiment: Growth inhibition of human SN12C cells after 48 hrs by sulforhodamine B assay
Format: functional
Details: not given
Procedure, shortened: as §2

Structure (SMILES) | GI50 [µM]
O=CN1CCN(C(=O)c2ccco2)C1=S | 5.3

System: SNB-75
Experiment: Growth inhibition of human SNB75 cells after 48 hrs by sulforhodamine B assay
Format: functional
Details: SNB-75, 48 h
Procedure, shortened: as §2

Structure (SMILES) | GI50 [µM]
O=CN1CCN(C(=O)c2ccco2)C1=S | 8.6

System: OVCAR-3
Experiment: Growth inhibition of human OVCAR-3 cells after 48 hrs by sulforhodamine B assay
Format: functional
Details: OVCAR-3, 48 h
Procedure, shortened: as §1

Structure (SMILES) | GI50 [µM]
O=CN1CCN(C(=O)c2ccco2)C1=S | 4.2

System: OVCAR-8
Experiment: Growth inhibition of human OVCAR8 cells after 48 hrs by sulforhodamine B assay
Format: functional
Details: OVCAR-8, 48 h
Procedure, shortened: as §1

Structure (SMILES) | GI50 [µM]
O=CN1CCN(C(=O)c2ccco2)C1=S | 16.8

System: BT-549
Experiment: Growth inhibition of human BT549 cells after 48 hrs by sulforhodamine B assay
Format: functional
Details: BT-549, 48 h
Procedure, shortened: as §1

Structure (SMILES) | GI50 [nM]
O=CN1CCN(C(=O)c2ccco2)C1=S | 2300

System: TK-10
Experiment: Growth inhibition of human TK10 cells after 48 hrs by sulforhodamine B assay
Format: functional
Details: TK-10, 48 h
Procedure, shortened: as §2

Structure (SMILES) | GI50 [µM]
O=CN1CCN(C(=O)c2ccco2)C1=S | 14.3

System: RXF 393
Experiment: Growth inhibition of human RXF393 cells after 48 hrs by sulforhodamine B assay
Format: functional
Details: RXF 393, 48 h
Procedure, shortened: as §1

Structure (SMILES) | GI50 [µM]
O=CN1CCN(C(=O)c2ccco2)C1=S | 3.3

System: HCT-116
Experiment: Growth inhibition of human HCT116 cells after 48 hrs by sulforhodamine B assay
Format: functional
Details: HCT-116, 48 h
Procedure, shortened: as §1

Structure (SMILES) | GI50 [µM]
O=CN1CCN(C(=O)c2ccco2)C1=S | 10.2

System: IGROV-1
Experiment: Growth inhibition of human IGROV1 cells after 48 hrs by sulforhodamine B assay
Format: functional
Details: IGROV-1, 48 h
Procedure, shortened: as §1

Structure (SMILES) | GI50 [µM]
O=CN1CCN(C(=O)c2ccco2)C1=S | 7.5

System: LOX IMVI
Experiment: Growth inhibition of human LOXIMVI cells after 48 hrs by sulforhodamine B assay
Format: functional
Details: not given
Procedure, shortened: as §1

Structure (SMILES) | GI50 [µM]
O=CN1CCN(C(=O)c2ccco2)C1=S | 3.4

System: DU-145
Experiment: Growth inhibition of human DU145 cells after 48 hrs by sulforhodamine B assay
Format: functional
Details: DU-145, 48 h
Procedure, shortened: as §1

Structure (SMILES) | GI50 [nM]
O=CN1CCN(C(=O)c2ccco2)C1=S | 2500

System: MDA-N
Experiment: Growth inhibition of human MDA-N cells after 48 hrs by sulforhodamine B assay
Format: functional
Details: not given
Procedure, shortened: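 NCI screen panel. Five 10-fold concentrations from 10^-4 to 10^-8 M. Exposure for the last 48 h of a 72 h incubation. Growth estimated by sulforhodamine B protein assay. Where that level was not reached or was exceeded, the value is given as above or below the highest or lowest concentration tested.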

Structure (SMILES) | GI50 [µM]
O=CN1CCN(C(=O)c2ccco2)C1=S | 9.1

System: M14
Experiment: Growth inhibition of human M14 cells after 48 hrs by sulforhodamine B assay
Format: functional
Details: M14, 48 h
Procedure, shortened: as §1

Structure (SMILES) | GI50 [µM]
O=CN1CCN(C(=O)c2ccco2)C1=S | 10.7

System: HT-29
Experiment: Growth inhibition of human HT-29 cells after 48 hrs by sulforhodamine B assay
Format: functional
Details: HT-29, 48 h
Procedure, shortened: as §1

Structure (SMILES) | GI50 [µM]
O=CN1CCN(C(=O)c2ccco2)C1=S | 7.5

System: NCI-H23
Experiment: Growth inhibition of human NCI-H23 cells after 48 hrs by sulforhodamine B assay
Format: functional
Details: NCI-H23, 48 h
Procedure, shortened: as §1

Structure (SMILES) | GI50 [µM]
O=CN1CCN(C(=O)c2ccco2)C1=S | 16.7

System: CAKI-1
Experiment: Growth inhibition of human Caki1 cells after 48 hrs by sulforhodamine B assay
Format: functional
Details: CAKI-1, 48 h
Procedure, shortened: as §1

Structure (SMILES) | GI50 [µM]
O=CN1CCN(C(=O)c2ccco2)C1=S | 5.1

System: EKVX
Experiment: Growth inhibition of human EKVX cells after 48 hrs by sulforhodamine B assay
Format: functional
Details: not given
Procedure, shortened: as §1

Structure (SMILES) | GI50 [µM]
O=CN1CCN(C(=O)c2ccco2)C1=S | 13.7

System: KM12
Experiment: Growth inhibition of human KM12 cells after 48 hrs by sulforhodamine B assay
Format: functional
Details: KM12, 48 h
Procedure, shortened: as §1

Structure (SMILES) | GI50 [µM]
O=CN1CCN(C(=O)c2ccco2)C1=S | 5.3

System: MDA-MB-435
Experiment: Growth inhibition of human MDA-MB-435 cells after 48 hrs by sulforhodamine B assay
Format: functional
Details: MDA-MB-435, 48 h
Procedure, shortened: as §1

Structure (SMILES) | GI50 [µM]
O=CN1CCN(C(=O)c2ccco2)C1=S | 6.4

System: SF-539
Experiment: Growth inhibition of human SF539 cells after 48 hrs by sulforhodamine B assay
Format: functional
Details: SF-539, 48 h
Procedure, shortened: as §1

Structure (SMILES) | GI50 [nM]
O=CN1CCN(C(=O)c2ccco2)C1=S | 2500

System: NCI-H522
Experiment: Growth inhibition of human NCI-H522 cells after 48 hrs by sulforhodamine B assay
Format: functional
Details: NCI-H522, 48 h
Procedure, shortened: as §1

Structure (SMILES) | GI50 [µM]
O=CN1CCN(C(=O)c2ccco2)C1=S | 4

System: A549
Experiment: Growth inhibition of human A549 cells after 48 hrs by sulforhodamine B assay
Format: functional
Details: A549, 48 h
Procedure, shortened: as §1

Structure (SMILES) | GI50 [µM]
O=CN1CCN(C(=O)c2ccco2)C1=S | 12.5

System: UO-31
Experiment: Growth inhibition of human UO31 cells after 48 hrs by sulforhodamine B assay
Format: functional
Details: UO-31, 48 h
Procedure, shortened: as §2

Structure (SMILES) | GI50 [µM]
O=CN1CCN(C(=O)c2ccco2)C1=S | 4.5

System: HOP-62
Experiment: Growth inhibition of human HOP62 cells after 48 hrs by sulforhodamine B assay
Format: functional
Details: HOP-62, 48 h
Procedure, shortened: as §1

Structure (SMILES) | GI50 [µM]
O=CN1CCN(C(=O)c2ccco2)C1=S | 12

System: OVCAR-4
Experiment: Growth inhibition of human OVCAR4 cells after 48 hrs by sulforhodamine B assay
Format: functional
Details: OVCAR-4, 48 h
Procedure, shortened: as §1

Structure (SMILES) | GI50 [µM]
O=CN1CCN(C(=O)c2ccco2)C1=S | 18.6

System: NCI-H322M
Experiment: Growth inhibition of human NCI-H322M cells after 48 hrs by sulforhodamine B assay
Format: functional
Details: not given
Procedure, shortened: as §1

Structure (SMILES) | GI50 [µM]
O=CN1CCN(C(=O)c2ccco2)C1=S | 18.5

System: NCI/ADR-RES
Experiment: Growth inhibition of human NCI/ADR-RES cells after 48 hrs by sulforhodamine B assay
Format: functional
Details: not given
Procedure, shortened: as §1

Structure (SMILES) | GI50 [µM]
O=CN1CCN(C(=O)c2ccco2)C1=S | 24.5

System: MT4
Experiment: Antiproliferative activity against human MT4 cells assessed as reduction of growth by MTT assay
Format: functional, cell-based
Details: not given
Procedure, shortened: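 MT-4 lymphoblastoid T cells (ATCC) in RPMI 1640 with 10% FCS, penicillin/streptomycin, checked for mycoplasma. 1 × 10⁴ mock-infected cells per well with serial dilutions from a 100 mM DMSO stock. Incubated 4 days at 37 °C, viable cells counted by MTT. IC50 versus untreated controls by linear regression. Mean of three separate experiments.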

Structure (SMILES) | IC50 [µM]
O=CN1CCN(C(=O)c2ccco2)C1=S | 9
